Data taken from PMC8849394 (Science Advances, 2022).
Ends that are not written are not given here. * marks the point of attachment. FITC = O=C1OC2(c3ccc(O)cc3Oc3cc(O)ccc32)c2ccc(NC(=S)*)cc21

Key:
[1] = system: human SCLC cell lines; assay: MTT cell viability / short-term proliferation, human SCLC lines; format: cell-based
[2] = system: human NSCLC (lung adenocarcinoma) cell lines; assay: MTT cell viability / short-term proliferation, human NSCLC lines; format: cell-based; details: for growth of NSCLC cells under BRD/HAT inhibitors: MTT
[3] = system: mouse SCLC cells (RP-1); assay: MTT cell viability, mouse SCLC cells RP-1; format: cell-based; details: RP-1, MTT, n = 3
Summary of the method: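 Murine SCLC cells derived from Rb1/Trp53-mutant mouse lung tumors are grown in RPMI1640 with 10% bovine growth serum. Cells are seeded at 1×10^4 per well and treated with bromodomain- or HAT-domain-targeting test compounds. Over 0 to 4 or 6 days, MTT (0.5 mg/ml final) is added for 4 h at 37°C and OD is read at 590 nm, minus a vehicle blank. Triplicates; n = 3.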

[4] = system: human SCLC cell lines; assay: Soft agar colony formation, human SCLC lines; format: cell-based; details: 2 μM in DMSO; H69, H209, H524; n = 3
[5] = system: human NSCLC (lung adenocarcinoma) cell lines; assay: Soft agar colony formation, human NSCLC lines; format: cell-based; details: 2 μM in DMSO; H1650 (fig. S8A); n = 3
[6] = system: interaction between CREB1 and the KIX domain of EP300; details: cited from earlier work
[7] = system: interaction between CREB1 and the KIX domain of CREBBP; details: cited from earlier work
[8] = target: FITC-labeled MYB peptide (MYB25); assay: fluorescence polarisation
[9] = target: rhodamine-labeled MLL peptide (MLL25); assay: fluorescence polarisation
[10] = system: EP300; assay: Anti-FLAG immunoprecipitation/immunoblot for EP300 in H524 cell extracts; format: cell-based, human; details: FLAG-tagged M/M, IP relative to input, n = 3
Summary of the method: (§1)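 H524 cells express FLAG-tagged M/M fusion peptide from a doxycycline-inducible promoter. Cells are lysed in RIPA (pH 8.0, with protease inhibitors). Lysates are immunoprecipitated with anti-FLAG or control IgG overnight at 4°C, then protein A/G agarose is added for 4 h at 4°C. Eluates are immunoblotted for FLAG, EP300 and CREBBP. IP band intensity is expressed relative to 5% input; n = 3; unpaired t test.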

[11] = system: CREBBP; assay: Anti-FLAG immunoprecipitation/immunoblot for CREBBP in H524 cell extracts; format: cell-based, human; details: FLAG-tagged M/M, IP relative to input, n = 3
Summary of the method: as §1

[12] = system: H209 SCLC cells; assay: RNA sequencing, GSEA and KEGG analysis, H209 cells; format: cell-based, human
Summary of the method: (§2)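 SCLC cells express M/M or M/M-5A peptide under a doxycycline-inducible promoter. mRNA is oligo(dT)-purified from 500 ng total RNA, and 100-bp single-end reads are sequenced on an Illumina NextSeq2000. Differential expression signatures come from comparing TPM between experimental and control groups. GSEA is run on the signature using Molecular Signatures Database v7.4 gene sets.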

[13] = system: H524 SCLC cells; assay: RNA sequencing, GSEA and KEGG analysis, H524 cells; format: cell-based, human; details: H524, M/M vs M/M-5A
Summary of the method: as §2

[14] = target: purified KIX domain of CREBBP (Mus musculus, UniProt P45481); assay: FP assay, direct binding of fluorophore-labeled peptides to CREBBP KIX
Summary of the method: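 CREBBP KIX domain (87 residues, 585-672) was expressed from pMAL-c5E in E. coli Rosetta (DE3) and purified by affinity then anion-exchange chromatography. FP probes were N-terminally FITC-labelled MYB peptide and rhodamine-labelled MLL peptide, each at 0.5 µM, in 50 mM Hepes (pH 7.5) with 50 mM NaCl. Plates were incubated 30 min in the dark at room temperature, then read for polarization.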

[15] = target: EP300 KIX domain (human, UniProt Q09472 565-652); assay: fluorescence polarisation
[16] = target: A627D EP300 KIX (human, UniProt Q09472 565-652, A627D); assay: fluorescence polarisation
Chain of A627D EP300 KIX (Q09472 565-652 A627D): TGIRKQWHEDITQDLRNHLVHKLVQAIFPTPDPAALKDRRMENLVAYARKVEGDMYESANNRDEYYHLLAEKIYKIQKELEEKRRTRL

Chain of EP300 KIX domain (Q09472 565-652): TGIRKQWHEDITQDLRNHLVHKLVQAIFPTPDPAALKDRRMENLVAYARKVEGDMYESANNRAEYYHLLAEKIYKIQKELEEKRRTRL
Chain of purified KIX domain of CREBBP (P45481 585-672): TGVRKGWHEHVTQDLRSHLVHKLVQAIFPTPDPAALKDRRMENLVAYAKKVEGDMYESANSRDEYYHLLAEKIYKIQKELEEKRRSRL

Molecule: CC1=NN(c2ccc(C(=O)O)cc2)C(=O)/C1=C\c1ccc(-c2cc(C)c(C)cc2[N+](=O)[O-])o1 [C646]
- growth of human SCLC cells under BRD/HAT inhibitors ([1]; MTT, n = 3): either insignificant or modest
- growth of NSCLC cells under BRD/HAT inhibitors ([2]; n = 3): dose-dependent effects on NSCLC lines
- growth of mouse SCLC cells [3]: did not have any significant effect on the growth

Molecule: CCC(=O)N1CCOc2c(cc(-c3ccc(OC)c(OC)c3)cc2OC[C@H]2CCCN(C)C2)C1 [I-CBP112]
- growth of human SCLC cells under BRD/HAT inhibitors ([1]; MTT, n = 3): either insignificant or modest
- growth of NSCLC cells under BRD/HAT inhibitors ([2]; n = 3): dose-dependent effects on NSCLC lines
- growth of mouse SCLC cells [3]: did not have any significant effect on the growth

Molecule: O=C(Nc1ccc(Cl)cc1)c1cc2ccccc2cc1OP(=O)(O)O [KG-501, 2-naphthol-AS-E-phosphate]
- short-term growth of SCLC lines, KG-501 ([1]; in culture): inhibited the short-term growth of SCLC lines in culture
- soft agar colony formation of SCLC lines, KG-501 [4]: inhibited the short-term growth of SCLC lines in culture and colony formation in soft agar
- short-term growth of NSCLC lines, KG-501 ([2]; in culture): did not have a significant effect on NSCLC cell lines
- soft agar colony formation of NSCLC lines, KG-501 [5]: did not have a significant effect on NSCLC cell lines
- inhibition of CREB1-EP300 KIX interaction [6]: shown to inhibit the interaction between CREB1 and the KIX domains of EP300 and CREBBP
- inhibition of CREB1-CREBBP KIX interaction [7]: shown to inhibit the interaction between CREB1 and the KIX domains of EP300 and CREBBP

Molecule: COc1ccc(CCc2nc3cc(-c4c(C)noc4C)ccc3n2C[C@H](C)N2CCOCC2)cc1Cl [SGC-CBP30]
- growth of human SCLC cells under BRD/HAT inhibitors ([1]; MTT, n = 3): either insignificant or modest
- growth of NSCLC cells under BRD/HAT inhibitors ([2]; n = 3): dose-dependent effects on NSCLC lines
- growth of mouse SCLC cells [3]: did not have any significant effect on the growth

Molecule: CREBBP KIX domain (from UniProt Q92793 585-672) (domain or fragment)
- Kd [8]: 22 µM
- Kd [9]: 94 µM

Molecule: D647A CREBBP KIX domain (from UniProt Q92793 585-672) (domain or fragment)
- Kd [8]: 6.7 µM

Molecule: H-SDDGNILPSDIMDFVLKNTPSMQALGESGGDEDPEKEKRIKELELLLMSTENELKGQQAL-OH [M/M]
- binding to EP300 in cells [10]: confirmed the binding of M/M to both EP300 and CREBBP
- preference EP300 over CREBBP in cells [10]: bound preferentially to EP300 than to CREBBP
- binding to CREBBP in cells [11]: confirmed the binding of M/M to both EP300 and CREBBP
- short-term proliferation of SCLC cells ([1]; doxycycline-inducible lentiviral expression of peptide, MTT, n = 3): inhibited the short-term proliferation
- growth of lung adenocarcinoma cells, MTT ([2]; doxycycline-inducible lentiviral expression of peptide, n = 3): did not detectably affect the growth of lung adenocarcinoma cell lines
- gene set enrichment (GSEA), TF target genes ([12]; H209, M/M vs M/M-5A): significantly enriched in the gene sets related to MYB, ATF4, CREB1, and CREBP1/JUN targets
- KEGG pathway small cell lung cancer ([12]; M/M-expressing H209 vs M/M-5A): down-regulated in M/M-expressing H209 cells
- gene set enrichment (GSEA), TF target genes [13]: significantly enriched in the gene sets related to MYB, ATF4, CREB1, and CREBP1/JUN targets

Molecule: SDDGNILPSDIMDFVLKNTPSMQAL [MLL25]
- Kd [14]: 94 ± 11 µM

Molecule: {FITC}-KEKRIKELELLLMSTENELKGQQAL [FITC-labeled MYB peptide (MYB25)]
- Kd [15]: 3.8 ± 0.2 µM
- Kd [16]: 23 ± 6.2 µM

Molecule: SDDGNILPSDIMDFVLKNTPSMQAL (also: rhodamine label) [rhodamine-labeled MLL peptide (MLL25)]
- Kd [15]: 40 ± 14 µM
- Kd [16]: 80 ± 8.5 µM
